The source made the active and inactive calls. The rule behind the calls is not given here.
How the values were obtained:
Mus musculus [1] = test: Inhibition of iron-dextran conjugate-induced Smad-1 phosphorylation in C57BL/6 mouse at 23 ug/g, iv after 1 hr; format: functional, organism-based
Danio rerio [2] = organism: Danio rerio; test: Inhibition of BMPR1 in zebrafish assessed as increase in myod expression at 10 uM treated at 12 hrs post-fertilization measured at 48 hrs
[3] = (§1) Inhibition of BMPR1-mediated Smad-1 phosphorylation in BMP4-stimulated mouse PASMC treated 30 mins before BMP4 challenge measured after 30 mins by immunoblot analysis
How it was run: (§2)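 Mouse PASMCs were held 24 h in 0.5% FCS RPMI, preincubated 30 min with a dose range of compound, then stimulated 30 min with BMP4. Phospho-SMAD1/5/8 and phospho-p38 were detected by immunoblot and quantitated by phosphorimager (RLU). IC50 was derived from a Hill plot of phospho-SMAD1/5/8 inhibition.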

Mus musculus [4] = organism: Mus musculus; test: as §1; how it was run: as §2
Mus musculus [5] = organism: Mus musculus; test: Inhibition of BMPR1-mediated MAPK p38 phosphorylation in BMP4-stimulated mouse PASMC at 100 to 200 ng/ml treated 30 mins before BMP4 challenge measured after 30 mins by immunoblot analysis
How it was run: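 Mouse PASMCs were serum-reduced 24 h in 0.5% FCS RPMI, pretreated 30 min with noggin or vehicle, then given BMP4 for 30 min. Lysates in SDS buffer were immunoblotted for phospho-SMAD1/5/8 and phospho-MAPK p38, and signals were quantitated by phosphorimager.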

Mus musculus [6] = organism: Mus musculus; test: Inhibition of BMPR1-mediated Smad-5 phosphorylation in BMP4-stimulated mouse PASMC at 4 uM treated 30 mins before BMP4 challenge measured after 30 mins by immunoblot analysis
How it was run: (§3)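 Wild-type mouse PASMCs were kept in RPMI with 0.5% FCS for 24 h. They were preincubated with compound or vehicle for 30 min, then stimulated for 30 min with recombinant BMP2, BMP4, BMP6 or BMP7 at 10 ng ml−1. Lysates in SDS buffer were immunoblotted with anti-phospho-SMAD1/5/8. Total SMAD1 and α-tubulin served as loading controls, and bands were quantified by phosphorimager.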

Mus musculus [7] = organism: Mus musculus; test: Inhibition of BMPR1-mediated Smad-8 phosphorylation in BMP4-stimulated mouse PASMC at 4 uM treated 30 mins before BMP4 challenge measured after 30 mins by immunoblot analysis; how it was run: as §3
Mus musculus [8] = organism: Mus musculus; test: Inhibition of BMPR1-mediated Smad-1 phosphorylation in BMP2-stimulated mouse PASMC at 4 uM treated 30 mins before BMP2 challenge measured after 30 mins by immunoblot analysis
How it was run: (§4)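 PASMCs (wild-type or BMPR-II–deficient) were kept 24 h in RPMI with 0.5% FCS, preincubated 30 min with compound or vehicle, then stimulated 30 min with recombinant BMP (10 ng ml−1). Extracts in SDS-lysis buffer were immunoblotted for phospho-SMAD1/5/8, with total SMAD1 and α-tubulin as loading controls. Bands were quantitated by phosphorimager.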

Mus musculus [9] = organism: Mus musculus; test: Inhibition of BMPR1-mediated Smad-8 phosphorylation in BMP2-stimulated mouse BMPR2 deficient PASMC at 4 uM treated 30 mins before BMP2 measured after 30 mins by immunoblot analysis
Mus musculus [10] = organism: Mus musculus; test: Inhibition of BMPR1-mediated Smad-1 phosphorylation in BMP4-stimulated mouse BMPR2 deficient PASMC at 4 uM treated 30 mins before BMP4 challenge measured after 30 mins by immunoblot analysis; how it was run: as §4
Mus musculus [11] = organism: Mus musculus; test: Inhibition of BMPR1-mediated Smad-5 phosphorylation in BMP4-stimulated mouse BMPR2 deficient PASMC at 4 uM treated 30 mins before BMP4 challenge measured after 30 mins by immunoblot analysis
C2C12 = test: Cytotoxicity against mouse C2C12 cells at 4 uM by Cell Titer Glo assay; format: cell-based; conditions: c2c12, 4 µM
How it was run: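 C2C12 cells seeded at 2,000 cells/well in DMEM with 2% FBS and treated in quadruplicate with BMP ligands plus compound or vehicle. Viability measured by Cell-titer Glo after 5 d culture, using replicate wells treated identically to those for alkaline phosphatase.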

HepG2 = test: Inhibition of BMPR1-mediated hepcidin mRNA expression in BMP2-stimulated human HepG2 cells at 10 uM treated 30 mins before BMP2 challenge measured after 16 hrs by qRT-PCR analysis; format: cell-based
Danio rerio [12] = organism: Danio rerio; test: Inhibition of BMPR1 in zebrafish assessed as severity of embryonic axis dorsalization at 10 uM treated at 2 to 4 hrs post-fertilization measured at 48 hrs; set-up: scale not given: the % may be the effect or the level left
Danio rerio [13] = organism: Danio rerio; test: Inhibition of BMPR1 in zebrafish assessed as penetrance of mild embryonic axis dorsalization at 10 uM treated at 2 to 8 hrs post-fertilization measured at 48 hrs; set-up: scale not given: the % may be the effect or the level left
How it was run: (§5)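 Compound added at the stated times and concentrations. Gross morphology scored visually at up to 48 h.p.f. for dorsalization of the embryonic axis.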

Danio rerio [14] = organism: Danio rerio; test: Inhibition of BMPR1 in zebrafish assessed as penetrance of normal embryonic axis dorsalization at 0.2 uM treated at 3 hrs post-fertilization measured at 48 hrs; set-up: scale not given: the % may be the effect or the level left
Danio rerio [15] = organism: Danio rerio; test: Inhibition of BMPR1 in zebrafish assessed as penetrance of mild embryonic axis dorsalization at 0.5 uM treated at 3 hrs post-fertilization measured at 48 hrs; set-up: scale not given: the % may be the effect or the level left; how it was run: as §5
Danio rerio [16] = organism: Danio rerio; test: Inhibition of BMPR1 in zebrafish assessed as penetrance of moderate embryonic axis dorsalization at 0.5 uM treated at 3 hrs post-fertilization measured at 48 hrs; set-up: scale not given: the % may be the effect or the level left; how it was run: as §5
Danio rerio [17] = organism: Danio rerio; test: Inhibition of BMPR1 in zebrafish assessed as severity of embryonic axis dorsalization at 0.5 uM treated at 3 hrs post-fertilization measured at 48 hrs; set-up: scale not given: the % may be the effect or the level left
Danio rerio [18] = organism: Danio rerio; test: Inhibition of BMPR1 in zebrafish assessed as penetrance of normal embryonic axis dorsalization at 1 uM treated at 3 hrs post-fertilization measured at 48 hrs; set-up: scale not given: the % may be the effect or the level left
Danio rerio [19] = organism: Danio rerio; test: Inhibition of BMPR1 in zebrafish assessed as penetrance of mild embryonic axis dorsalization at 1 uM treated at 3 hrs post-fertilization measured at 48 hrs; set-up: scale not given: the % may be the effect or the level left; how it was run: as §5
Danio rerio [20] = organism: Danio rerio; test: Inhibition of BMPR1 in zebrafish assessed as penetrance of moderate embryonic axis dorsalization at 1 uM treated at 3 hrs post-fertilization measured at 48 hrs; set-up: scale not given: the % may be the effect or the level left; how it was run: as §5
Danio rerio [21] = organism: Danio rerio; test: Inhibition of BMPR1 in zebrafish assessed as severity of embryonic axis dorsalization at 2 uM treated at 3 hrs post-fertilization measured at 48 hrs; set-up: scale not given: the % may be the effect or the level left
Danio rerio [22] = organism: Danio rerio; test: Inhibition of BMPR1 in zebrafish assessed as penetrance of moderate embryonic axis dorsalization at 7.5 uM treated at 3 hrs post-fertilization measured at 48 hrs; set-up: scale not given: the % may be the effect or the level left
Danio rerio [23] = organism: Danio rerio; test: Inhibition of BMPR1 in zebrafish assessed as penetrance of normal embryonic axis dorsalization at 10 uM treated at 3 hrs post-fertilization measured at 48 hrs; set-up: scale not given: the % may be the effect or the level left
Danio rerio [24] = organism: Danio rerio; test: Inhibition of BMPR1 in zebrafish assessed as penetrance of moderate embryonic axis dorsalization at 10 uM treated at 3 hrs post-fertilization measured at 48 hrs; set-up: scale not given: the % may be the effect or the level left; how it was run: as §5
Danio rerio [25] = organism: Danio rerio; test: Inhibition of BMPR1 in zebrafish assessed as penetrance of moderate embryonic axis dorsalization at 10 uM treated at 2 to 4 hrs post-fertilization measured at 48 hrs; set-up: scale not given: the % may be the effect or the level left; how it was run: as §5

## c1cc(-c2cnn3cc(-c4ccc(OCCN5CCCCC5)cc4)cnc23)ccn1 [DORSOMORPHIN]
Mus musculus [1]
  inhibition: Active
Danio rerio [2]
  Activity: Active
[3]
  IC50: 470 nM
Mus musculus [4]
  inhibition: Dose-dependent effect
Mus musculus [5]
  inhibition: Active
Mus musculus [6]
  inhibition: Active
Mus musculus [7]
  inhibition: Active
Mus musculus [8]
  inhibition: Active
Mus musculus [9]
  inhibition: Active
Mus musculus [10]
  inhibition: Active
Mus musculus [11]
  inhibition: Active
C2C12
  Activity: Non-toxic
HepG2
  inhibition: Active
Danio rerio [12]
  Activity: 0%
Danio rerio [13]
  Activity: 0%
Danio rerio [14]
  Activity: 100%
Danio rerio [15]
  Activity: 0%
Danio rerio [16]
  Activity: 0%
Danio rerio [17]
  Activity: 0%
Danio rerio [18]
  Activity: 100%
Danio rerio [19]
  Activity: 0%
Danio rerio [20]
  Activity: 0%
Danio rerio [21]
  Activity: 0%
Danio rerio [22]
  Activity: 42%
Danio rerio [23]
  Activity: 0%
Danio rerio [24]
  Activity: 98%
Danio rerio [25]
  Activity: 90%

Source: ChEMBL document CHEMBL1212693, “Dorsomorphin inhibits BMP signals required for embryogenesis and iron metabolism” (Nat Chem Biol, 2008)
